How the values were obtained:
[1] = test system: Lichtheimia corymbifera; experiment: Antifungal activity against Absidia corymbifera 04-200170 after 24 to 72 hrs by broth microdilution method; format: functional
Procedure, shortened: (§1)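 Broth microdilution MIC per CLSI M27-A3 (yeasts) or M38-A2 (molds). RPMI 1640 with L-glutamine, without bicarbonate, buffered to pH 7.0 with 0.165 M MOPS. Final test range for the compounds was 0.175–87.5 μM. Incubation at 35°C with visual reading at 24–72 h. MIC was the lowest concentration giving 100% inhibition versus the growth control (azoles 50% or 100%, by organism). Each isolate was run in duplicate in two independent experiments.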

[2] = test system: Candida albicans; experiment: Antifungal activity against Candida albicans ATCC 90028 after 48 to 72 hrs; format: functional
Procedure, shortened: (§2)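 MFC: after the MIC read, 30-μl aliquots from each well without visible growth were plated onto Sabouraud dextrose agar and incubated at 35°C. Reading was at 48–72 h for yeasts and up to 7 days for molds. MFC was the lowest concentration with no colonies.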

[3] = test system: Candida parapsilosis; experiment: Antifungal activity against Candida parapsilosis ATCC 22019 after 48 to 72 hrs; format: functional; conditions: Lodderomyces parapsilosis; procedure, shortened: as §2
[4] = test system: Aspergillus terreus; experiment: Antifungal activity against Aspergillus terreus 05-202844 after 24 to 72 hrs by broth microdilution method; format: functional; procedure, shortened: as §1
[5] = test system: Pichia kudriavzevii; experiment: Antifungal activity against Candida krusei […] after 48 to 72 hrs; format: functional; procedure, shortened: as §2
[6] = test system: Fusarium solani; experiment: Antifungal activity against Fusarium solani 04-203102 after 24 to 72 hrs by broth microdilution method; format: functional
Procedure, shortened: (§3)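 Mold isolates subcultured on potato dextrose agar, then tested by CLSI M38-A2 broth microdilution in RPMI 1640 (L-glutamine, no bicarbonate) buffered to pH 7.0 with 0.165 M MOPS. Compounds were dissolved in water and tested at a final 0.175–87.5 μM. Plates were incubated at 35°C. MIC was read visually as the lowest concentration giving 100% inhibition versus the growth control. Each isolate was run in duplicate in two independent experiments.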

[7] = test system: Scedosporium apiospermum; experiment: Antifungal activity against Scedosporium apiospermum 05-203100 after 24 to 72 hrs by broth microdilution method; format: functional; procedure, shortened: as §3
[8] = test system: Candida parapsilosis; experiment: Antifungal activity against Candida parapsilosis 04-202398 after 24 to 72 hrs by broth microdilution method; format: functional; conditions: Lodderomyces parapsilosis; procedure, shortened: as §1
[9] = test system: Candida tropicalis; experiment: Antifungal activity against Candida tropicalis 04-202361 after 24 to 72 hrs by broth microdilution method; format: functional; procedure, shortened: as §1
[10] = test system: Aspergillus fumigatus; experiment: Antifungal activity against Aspergillus fumigatus ATCC 204305 after 24 to 72 hrs by broth microdilution method; format: functional; procedure, shortened: as §1
[11] = test system: Nakaseomyces glabratus; experiment: Antifungal activity against Candida glabrata 04-202345 after 48 to 72 hrs; format: functional; procedure, shortened: as §2
[12] = test system: Nakaseomyces glabratus; experiment: Antifungal activity against Candida glabrata 04-202345 after 24 to 72 hrs by broth microdilution method; format: functional; procedure, shortened: as §1
[13] = test system: Aspergillus terreus; experiment: Antifungal activity against Aspergillus terreus 05-202844 after 48 to 72 hrs; format: functional; procedure, shortened: as §2
[14] = test system: Lomentospora prolificans; experiment: Antifungal activity against Scedosporium prolificans 05-203060 after 24 to 72 hrs by broth microdilution method; format: functional; procedure, shortened: as §3
[15] = test system: Pichia kudriavzevii; experiment: Antifungal activity against Candida krusei ATCC 9258 after 24 to 72 hrs by broth microdilution method; format: functional; procedure, shortened: as §1
[16] = test system: Cryptococcus gattii species complex; experiment: Antifungal activity against Cryptococcus gattii 05-200122 after 24 to 72 hrs by broth microdilution method; format: functional, Cryptococcus bacillisporus; procedure, shortened: as §1
[17] = test system: Cryptococcus neoformans; experiment: Antifungal activity against Cryptococcus neoformans ATCC 90112 after 24 to 72 hrs by broth microdilution method; format: functional; procedure, shortened: as §1
[18] = test system: Candida parapsilosis; experiment: Antifungal activity against Candida parapsilosis ATCC 22019 after 24 to 72 hrs by broth microdilution method; format: functional; conditions: Lodderomyces parapsilosis; procedure, shortened: as §1
[19] = test system: Candida albicans; experiment: Antifungal activity against Candida albicans ATCC 10231 after 24 to 72 hrs by broth microdilution method; format: functional; procedure, shortened: as §1
[20] = test system: Aspergillus flavus; experiment: Antifungal activity against Aspergillus flavus ATCC 204304 after 24 to 72 hrs by broth microdilution method; format: functional; procedure, shortened: as §1
[21] = Antifungal activity against Exophiala jeanselmei 03-200268 after 24 to 72 hrs by broth microdilution method; format: functional; procedure, shortened: as §1
[22] = test system: Cunninghamella bertholletiae; experiment: Antifungal activity against Cunninghamella bertholletiae 99-12187 after 24 to 72 hrs by broth microdilution method; format: functional; procedure, shortened: as §1
[23] = test system: Rhizopus arrhizus; experiment: Antifungal activity against Rhizopus oryzae 05-203111 after 24 to 72 hrs by broth microdilution method; format: functional; procedure, shortened: as §3
[24] = test system: Exophiala spinifera; experiment: Antifungal activity against Exophiala spinifera 03-200803 after 24 to 72 hrs by broth microdilution method; format: functional; procedure, shortened: as §3
[25] = test system: Cryptococcus neoformans; experiment: Antifungal activity against Cryptococcus neoformans 05-202523 after 48 to 72 hrs; format: functional; procedure, shortened: as §2
[26] = test system: Pichia kudriavzevii; experiment: Antifungal activity against Candida krusei 04-202328 after 24 to 72 hrs by broth microdilution method; format: functional; procedure, shortened: as §1
[27] = test system: Cryptococcus neoformans; experiment: Antifungal activity against Cryptococcus neoformans 05-202523 after 24 to 72 hrs by broth microdilution method; format: functional; procedure, shortened: as §1
[28] = test system: Pichia kudriavzevii; experiment: Antifungal activity against Candida krusei 04-202328 after 48 to 72 hrs; format: functional
Procedure, shortened: (§4)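 CLSI M27-A3 broth microdilution for yeasts in RPMI 1640 with L-glutamine and no bicarbonate, buffered with 0.165 M MOPS to pH 7.0. Compounds were dissolved in water and tested at 0.175–87.5 μM final, 35°C. MIC was read visually at 24–72 h as 100% inhibition versus growth control. For MFC, 30 μl from clear wells went onto SDA at 35°C for 48–72 h, reading the lowest concentration without colonies. Duplicates, two independent runs.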

[29] = test system: Aspergillus flavus; experiment: Antifungal activity against Aspergillus flavus 05-203758 after 24 to 72 hrs by broth microdilution method; format: functional; procedure, shortened: as §1
[30] = test system: Candida albicans; experiment: Antifungal activity against Candida albicans ATCC 90028 after 24 to 72 hrs by broth microdilution method; format: functional; procedure, shortened: as §1
[31] = test system: Rhizopus arrhizus; experiment: Antifungal activity against Rhizopus oryzae 05-203111 after 48 to 72 hrs; format: functional
Procedure, shortened: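 After the broth microdilution MIC read, suspension from every well without visible growth was plated onto Sabouraud dextrose agar and incubated at 35°C, up to 7 days for molds. MFC was taken as the lowest drug concentration with no colonies.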

[32] = test system: Aspergillus fumigatus; experiment: Antifungal activity against Aspergillus fumigatus 05-203114 after 24 to 72 hrs by broth microdilution method; format: functional; procedure, shortened: as §1
[33] = Antifungal activity against Paecilomyces lilacinus 05-200601 after 24 to 72 hrs by broth microdilution method; format: functional; conditions: Purpureocillium lilacinum; procedure, shortened: as §3
[34] = test system: Pichia kudriavzevii; experiment: Antifungal activity against Candida krusei ATCC 6258 after 24 to 72 hrs by broth microdilution method; format: functional; procedure, shortened: as §1
[35] = test system: Candida parapsilosis; experiment: Antifungal activity against Candida parapsilosis 04-202398 after 48 to 72 hrs; format: functional; conditions: Lodderomyces parapsilosis; procedure, shortened: as §4
[36] = test system: Aspergillus fumigatus; experiment: Antifungal activity against Aspergillus fumigatus 05-203114 after 48 to 72 hrs; format: functional
Procedure, shortened: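 CLSI M38-A2 broth microdilution for molds in RPMI 1640 with L-glutamine and no bicarbonate, buffered with 0.165 M MOPS to pH 7.0. Compounds were dissolved in water and tested at 0.175–87.5 μM final, 35°C, up to 7 days. MIC was read visually as 100% inhibition versus growth control. For MFC, clear wells were plated on SDA and the lowest concentration with no colonies taken. Each isolate was run in duplicate, two independent experiments.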

| Compound | MIC [1] | MFC [3] | MIC [4] | MIC [6] | MIC [7] | MIC [8] | MIC [9] | MIC [10] | MIC [12] | MIC [14] | MIC [16] | MIC [17] | MIC [18] | MIC [19] | MIC [20] | MIC [21] | MIC [22] | MIC [23] | MIC [24] | MIC [26] | other results |
| --- | --- | --- | --- | --- | --- | --- | --- | --- | --- | --- | --- | --- | --- | --- | --- | --- | --- | --- | --- | --- | --- |
| CC(C)CCc1cc[n+](CCCCCCCCCCCC[n+]2ccc(CCC(C)C)cc2)cc1.[Cl-].[Cl-] | > 47.3 µg/mL | 2.96 µg/mL | 2.96 µg/mL | 47.3 µg/mL | 11.8 µg/mL | > 47.3 µg/mL | 2.96 µg/mL | > 47.3 µg/mL | 1.48 µg/mL | 2.96 µg/mL | 1.48 µg/mL | 2.96 µg/mL | 1.48 µg/mL | 2.96 µg/mL | > 47.3 µg/mL | 2.96 µg/mL | > 47.3 µg/mL | 5.9 µg/mL | 1.48 µg/mL | 23.7 µg/mL | MFC [2]: 5.9 µg/mL; MFC [5]: 23.7 µg/mL; MFC [11]: 5.9 µg/mL; MFC [13]: 5.9 µg/mL; MIC [15]: 11.8 µg/mL; MFC [25]: 47.3 µg/mL; MIC [27]: 11.8 µg/mL; MFC [28]: 47.3 µg/mL; MIC [29]: > 47.3 µg/mL; MIC [30]: 2.96 µg/mL; MFC [31]: 23.7 µg/mL; MIC [32]: > 47.3 µg/mL; MIC [33]: > 47.3 µg/mL; MIC [34]: 23.7 µg/mL |
| [Cl-].[Cl-].c1ccc(CCCc2cc[n+](CCCCCCCCCCCC[n+]3ccc(CCCc4ccccc4)cc3)cc2)cc1 | > 55.8 µg/mL | 1.74 µg/mL | 1.74 µg/mL | 27.9 µg/mL | > 55.8 µg/mL | 55.8 µg/mL | 0.87 µg/mL | 27.9 µg/mL | 0.87 µg/mL | > 55.8 µg/mL | 1.74 µg/mL | 1.74 µg/mL | 0.87 µg/mL | 1.74 µg/mL | 55.8 µg/mL | 1.74 µg/mL | 27.9 µg/mL | 0.87 µg/mL | 1.74 µg/mL | 13.9 µg/mL | MFC [35]: > 55.8 µg/mL; MFC [36]: 55.8 µg/mL; MIC [27]: 27.9 µg/mL; MFC [28]: 27.9 µg/mL; MIC [29]: > 55.8 µg/mL; MIC [30]: 1.74 µg/mL; MFC [31]: 1.74 µg/mL; MIC [32]: 13.9 µg/mL; MIC [33]: > 55.8 µg/mL; MIC [34]: 13.9 µg/mL |

Reference: ChEMBL document CHEMBL1629527, “In vitro antifungal activities of bis(alkylpyridinium)alkane compounds against pathogenic yeasts and molds” (Antimicrob Agents Chemother, 2010)
